Here are results for 2 molecules from paper PMC6943132 (Nucleic Acids Research, 2019).

Read-outs that look alike come from different tables or passages of the source.

Data set [1] concerns the target T1, BenM WT (Acinetobacter sp. ADP1, UniProt O68014 1-304).
T1 sequence: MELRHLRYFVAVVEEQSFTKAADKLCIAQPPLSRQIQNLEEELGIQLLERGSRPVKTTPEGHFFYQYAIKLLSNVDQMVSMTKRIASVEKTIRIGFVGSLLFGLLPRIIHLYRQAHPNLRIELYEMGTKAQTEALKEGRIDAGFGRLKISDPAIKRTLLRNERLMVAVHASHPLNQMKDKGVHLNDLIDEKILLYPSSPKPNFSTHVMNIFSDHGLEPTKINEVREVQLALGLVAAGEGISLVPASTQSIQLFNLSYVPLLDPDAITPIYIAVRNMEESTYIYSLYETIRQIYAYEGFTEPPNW
In words: BLI. For orientation: BLI is a label-free optical method that tracks binding on a fibre tip over time.

The test system of data set [2] is 209bp_CYC1p_BenO_T1::yEGFP reporter. It is filed as cell-based, Saccharomyces cerevisiae. The following applies: P < 0.05.
For data set [3], the system named is 209 bp_CYC1pro. Nature of the data set: Biolayer interferometry of BenM WT on negative control cyc1 promoter element. The data set is classed as binding. The following applies: BLI, 1.6–100 nM WT BenM. The gist of the method:
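His-tagged protein purified on a HisTrap column with stepwise imidazole elution (Tris–HCl, NaCl, glycerol, DTT, pH 7.9), then optionally polished by Superdex 200 gel filtration (50 mM Tris–HCl, 150 mM NaCl, pH 8.0). Biotinylated 209 bp promoter duplex was annealed at 94°C for 2 min, then RT for 3 h. Kinetics were kept only when fit R² > 0.95; Req/Rmax fractional saturation versus protein concentration gave the Hill coefficient.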

Data set [4] deals with 209bp_CYC1p_BenO_T1::yEGFP reporter. It is filed as cell-based, Saccharomyces cerevisiae. The gist of the method:
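S. cerevisiae CEN.PK carrying a chromosomal yeGFP reporter and plasmid-borne BenM variants, grown overnight in SC-Leu at 30°C. Cultures were subcultured 1:100 into medium ± CCM for 22–23 h, then flow cytometry (488 nm) gave MFI from 10 000 gated single cells. Controls were run in biological triplicate. Fold induction is inducer-medium MFI divided by control-medium MFI. Populations were compared by two-tailed Mann–Whitney test.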

B1: 209bp_CYC1pro (dsDNA)
DNA 1: ATTAGGACCTTTGCAGCATAAATTACTATACTTCTATAGACACACAAACACAAATACACACACTAAATTAATA
DNA 2: TATTAATTTAGTGTGTGTATTTGTGTTTGTGTGTCTATAGAAGTATAGTAATTTATGCTGCAAAGGTCCTAAT
In the case of B1, the binding result in data set [1] is recorded as “no binding”.

B2: BenM WT: Acinetobacter sp. ADP1 CCM-binding LysR-type transcriptional activator BenM, wild type (protein, UniProt O68014 1-304, looked up)
HTH-type transcriptional …: T1 sequence
B2: the “lowest adipic acid concentration with significant induction” value in data set [2] turned out to be 14 mM. Further, the “binding to negative control cyc1 promoter element” value in data set [3] is “no binding was observed”. For the same molecule, the fold-induction in data set [4] (0.035 mM CCM) stood at 0.90 ± 0.05; in data set [4] (0.070 mM CCM) it was 1.02 ± 0.14. The fold induction – broadly, the ratio of treated to control signal – in data set [4] (1.4 mM CCM vs control medium) is 2.8 fold. Moreover, the “lowest CCM concentration with significant induction (lower detection limit)” value in data set [4] (P < 0.05 vs control medium) is 0.56 mM. Further, the “fold induction by CCM” value in data set [4] (within the operational range of WT BenM) was 5 fold.
